This is an account of results in ChEMBL document CHEMBL4613280, “Development of Pyrazolo[3,4-d]pyrimidine Kinase Inhibitors as Potential Clinical Candidates for Glioblastoma Multiforme” (ACS Med Chem Lett, 2020).

The nature of assay [1]: Antagonistic cytotoxicity against human GIN8 cells assessed as combination index measured after 48 hrs in presence of 3-(4-chlorophenyl)-1-(2-chloro-2-phenylethyl)pyrazolo[3,4-d]pyrimidin-4-amine by Chou-Talalay assay. The class given is functional. In outline:
(§1)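 Each drug pair dosed at a 1:1 molar ratio on the GBM lines and incubated 48 h. CI computed from three independent IC50 experiments (n = 3), reported as mean ± SD.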

In assay [2] the target is Serine/threonine-protein kinase Sgk1 (Homo sapiens, UniProt O00141, S422D). The assay can be described thus: Inhibition of human N-terminal His6-tagged N-truncated human SGK1 harboring S422D mutant expressed in Sf21 cells using Sgktide-peptide as substrate in presence of [gamma-32P]ATP by scintillation counting method.
Serine/threonine-protein kinase Sgk1, sequence (O00141 whole entry S422D, the tested form may be a part): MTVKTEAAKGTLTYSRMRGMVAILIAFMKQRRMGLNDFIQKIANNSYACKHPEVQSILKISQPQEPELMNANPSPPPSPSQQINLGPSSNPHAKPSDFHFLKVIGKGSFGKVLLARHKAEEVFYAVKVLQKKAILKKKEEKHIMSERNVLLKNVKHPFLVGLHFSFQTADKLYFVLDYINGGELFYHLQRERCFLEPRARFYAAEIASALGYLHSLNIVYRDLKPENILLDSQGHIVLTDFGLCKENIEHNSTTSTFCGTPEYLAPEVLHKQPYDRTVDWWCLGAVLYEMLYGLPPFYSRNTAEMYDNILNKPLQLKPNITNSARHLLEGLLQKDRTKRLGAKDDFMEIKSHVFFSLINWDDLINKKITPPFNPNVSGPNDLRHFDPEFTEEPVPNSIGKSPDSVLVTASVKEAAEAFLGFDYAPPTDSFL
Assay [3] in a line: Synergistic cytotoxicity against human GCE28 cells assessed as combination index measured after 48 hrs in presence of 3-(4-chlorophenyl)-1-(2-chloro-2-phenylethyl)pyrazolo[3,4-d]pyrimidin-4-amine by Chou-Talalay assay. It is filed as functional. In outline:
as §1

Assay [4] is described as follows: Additive cytotoxicity against human GCE28 cells assessed as combination index measured after 48 hrs in presence of N-(3-bromophenyl)-1-(2-chloro-2-phenylethyl)6(2morpholinoethylsulfanyl)pyrazolo[3,4-d]pyrimidin-4-amine by Chou-Talalay assay. It is filed as functional. In outline: as §1
The nature of assay [5]: Additive cytotoxicity against human GIN28 cells assessed as combination index measured after 48 hrs in presence of N-(3-bromophenyl)-1-(2-chloro-2-phenylethyl)6(2morpholinoethylsulfanyl)pyrazolo[3,4-d]pyrimidin-4-amine by Chou-Talalay assay. It is filed as functional. The method in brief: as §1
Assay [6] is described as follows: Synergistic cytotoxicity against human GIN28 cells assessed as combination index measured after 48 hrs in presence of 3-(4-chlorophenyl)-1-(2-chloro-2-phenylethyl)pyrazolo[3,4-d]pyrimidin-4-amine by Chou-Talalay assay. It is filed as functional. In outline:
as §1

The nature of assay [7]: Additive cytotoxicity against human GIN8 cells assessed as combination index measured after 48 hrs in presence of N-(3-bromophenyl)-1-(2-chloro-2-phenylethyl)6(2morpholinoethylsulfanyl)pyrazolo[3,4-d]pyrimidin-4-amine by Chou-Talalay assay. The class given is functional. In outline:
as §1

Assay [8] is described as follows: Cytotoxicity against human GCE28 cells derived from central tumor core of GBM patient assessed as reduction in cell viability measured after 48 hrs by Prestoblue assay. It is filed as functional, cell-based. In outline: (§2)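 Compounds diluted in DMEM containing 10% FBS and applied for 48 h. Viability read by PrestoBlue. IC50 calculated from three independent experiments, mean ± SE. Two-way ANOVA with Dunnett's multiple comparisons test.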

The species named for assay [9] is Homo sapiens. Put plainly: Induction of apoptosis in human GIN28 cells assessed as increase in caspase 3/7 activation at 12.5 uM measured after 48 hrs by CellEvent caspase 3/7 probe based fluorescence analysis. It is filed as functional, cell-based. In outline: (§3)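 Cells exposed 48 h to compounds diluted in 10% FBS DMEM. Activated caspase-3/7 detected with the CellEvent probe. Staurosporine 10.0 μM served as reference inducer. Mean ± SEM (n = 3). Two-way ANOVA with Dunnett's test.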

The nature of assay [10]: Cytotoxicity against human GIN28 cells derived from invasive region of GBM patient assessed as reduction in cell viability measured after 48 hrs by Prestoblue assay. It is filed as functional, cell-based. In outline: as §2
The species entered for assay [11] is Homo sapiens. The assay can be described thus: Induction of apoptosis in human GIN8 cells assessed as increase in caspase 3/7 activation at 12.5 uM measured after 48 hrs by CellEvent caspase 3/7 probe based fluorescence analysis. The class given is functional, cell-based. In outline: as §3
The nature of assay [12]: Cytotoxicity against human GIN8 cells derived from invasive region of GBM patient assessed as reduction in cell viability measured after 48 hrs by Prestoblue assay. The class given is functional, cell-based. The method in brief:
as §2

For assay [13], the species on record is Homo sapiens. The assay can be described thus: Induction of apoptosis in human GCE28 cells assessed as increase in caspase 3/7 activation at 12.5 uM measured after 48 hrs by CellEvent caspase 3/7 probe based fluorescence analysis. The class given is functional, cell-based. In outline: as §3
The species named for assay [14] is Homo sapiens. The assay can be described thus: Induction of apoptosis in human GIN28 cells assessed as increase in caspase 3/7 activation at 10 uM measured after 48 hrs by CellEvent caspase 3/7 probe based fluorescence analysis. The class given is functional, cell-based. The method in brief: (§4)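 Patient-derived GBM cells were exposed to compound diluted in DMEM containing 10% FBS for 48 h. Activated effector caspases-3/7 were then detected with the CellEvent caspase-3/7 fluorescent probe. Data are mean ± SEM of n = 3. Significance was tested by two-way ANOVA with Dunnett's multiple comparisons test.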

The species entered for assay [15] is Homo sapiens. Put plainly: Induction of apoptosis in human GIN8 cells assessed as increase in caspase 3/7 activation at 10 uM measured after 48 hrs by CellEvent caspase 3/7 probe based fluorescence analysis. It is filed as functional, cell-based. In outline: as §4
The species named for assay [16] is Homo sapiens. Put plainly: Induction of apoptosis in human GCE28 cells assessed as increase in caspase 3/7 activation at 10 uM measured after 48 hrs by CellEvent caspase 3/7 probe based fluorecence analysis. It is filed as functional, cell-based. In outline: as §4
Assay [17] in a line: Synergistic cytotoxicity against human GIN28 cells assessed as combination index measured after 48 hrs in presence of N-(3-bromophenyl)-1-(2-chloro-2-phenylethyl)-6-(2-morpholinoethylsulfanyl)pyrazolo[3,4-d]pyrimidin-4-amine by Chou-Talalay assay. The class given is functional. The method in brief:
(§5)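 Two kinase inhibitors were combined at a 1:1 molar ratio, diluted in DMEM with 10% FBS, and incubated with the GBM cells for 48 h. Viability was read by PrestoBlue. Combination index values were calculated from three independent IC50 experiments (n = 3) and are reported as mean ± SD.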

Assay [18] in a line: Antagonistic cytotoxicity against human GIN8 cells assessed as combination index measured after 48 hrs in presence of 2-[[4-(2-phenylethylamino)-1-[styryl]pyrazolo[3,4-d]pyrimidin-6-yl]amino]ethanol by Chou-Talalay assay. The class given is functional. In outline: as §1
Assay [19] is described as follows: Synergistic cytotoxicity against human GIN28 cells assessed as combination index measured after 48 hrs in presence of 2-[[4-(2-phenylethylamino)-1-[styryl]pyrazolo[3,4-d]pyrimidin-6-yl]amino]ethanol by Chou-Talalay assay. The class given is functional. The method in brief: as §1
The nature of assay [20]: Synergistic cytotoxicity against human GIN8 cells assessed as combination index measured after 48 hrs in presence of N-(3-bromophenyl)-1-(2-chloro-2-phenylethyl)-6-(2-morpholinoethylsulfanyl)pyrazolo[3,4-d]pyrimidin-4-amine by Chou-Talalay assay. The class given is functional. The method in brief: as §5
Assay [21] in a line: Synergistic cytotoxicity against human GCE28 cells assessed as combination index measured after 48 hrs in presence of N-(3-bromophenyl)-1-(2-chloro-2-phenylethyl)-6-(2-morpholinoethylsulfanyl)pyrazolo[3,4-d]pyrimidin-4-amine by Chou-Talalay assay. It is filed as functional. The method in brief:
as §1

Assay [22] can be described thus: Synergistic cytotoxicity against human GCE28 cells assessed as combination index measured after 48 hrs in presence of 2-[[4-(2-phenylethylamino)-1-[styryl]pyrazolo[3,4-d]pyrimidin-6-yl]amino]ethanol by Chou-Talalay assay. The class given is functional. The method in brief: as §1

In general, Ki refers to the dissociation constant of the complex between target and ligand, obtained from inhibition or displacement. One may read the IC50 as the concentration needed to halve the response being measured.

The source made the active and inactive calls. No cut-off for these calls is given here.

`OCCNc1nc(NCCc2ccccc2)c2cnn(/C=C/c3ccccc3)c2n1`: the CI in [1] came to 1.13; in [3] it was 0.46; in assay [4] it was 0.97; in assay [5], 0.9; in [6], 0.57; in assay [7], 0.99. For the same compound, the Ki in [2] came to 0.6 µM. The results for the concentration for half-maximal inhibition (IC50) in [8], in [10] and in assay [12] were 10.7 µM, 14.4 µM and 10.5 µM, respectively. For the same compound, the result in the assay filed under Homo sapiens [9] was inactive. Also, the outcome in the assay listed under Homo sapiens [11] and in the assay listed under Homo sapiens [13] was Active.

Turning to `CN[C@@H]1C[C@H]2O[C@@](C)([C@@H]1OC)n1c3ccccc3c3c4c(c5c6ccccc6n2c5c31)C(=O)NC4`, the result in the assay listed under Homo sapiens [14], in the assay filed under Homo sapiens [15] and in the assay listed under Homo sapiens [16] was Active.

Regarding `Nc1ncnc2c1c(-c1ccc(Cl)cc1)nn2CC(Cl)c1ccccc1` (stereo not given), the CI in assay [17] is on record as 0.76; in assay [18], 1.13; in [19] it was 0.57; in assay [20], 0.53; in assay [21], 0.88; in assay [22] it was 0.46. Moreover, the IC50 in assay [8] was determined as 47.6 µM; in assay [10], 49.8 µM; in assay [12], 54.7 µM.
